Data reported in ChEMBL document CHEMBL1157933, “The anti-cancer, anti-inflammatory and tuberculostatic activities of a series of 6,7-substituted-5,8-quinolinequinones” (Bioorg Med Chem, 2010).
pIC50: −log10 of the molar value.

Assays:
HL-60 = assay: Antiproliferative activity against human HL60 cells after 48 hrs by MTT assay; format: functional, cell-based; details: HL-60, 48 h
[1] = Antiinflammatory activity in human neutrophils assessed as inhibition of PMA-induced superoxide production after 20 mins by WST1 assay; format: functional, cell-based; details: Neutrophil
[2] = Antiproliferative activity against human T cells after 48 hrs by MTT assay; format: cell-based; details: T-cell
Procedure, shortened: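 Healthy-donor PBMC (Ficoll-hypaque) activated 2 days with CD2/CD3/CD28-loaded anti-biotin beads, then expanded 2–4 days with 20 U/mL IL-2. Cells plated at 0.2 × 10^6 cells/mL in complete RPMI with varied compound concentrations for 48 h at 37 °C; MTT 2 h, SDS/DMF lysis overnight, absorbance 570 nm. Triplicate, mean reported.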

Cc1ccc(S(=O)(=O)C2=C(S(=O)(=O)c3ccc(C)cc3)C(=O)c3ncccc3C2=O)cc1
pIC50 (HL-60): 4.21 | pIC50 [1]: < 3.70 | pIC50 [2]: 4.39

O=C1C(Cl)=C(NCCBr)C(=O)c2ncccc21
pIC50 (HL-60): 5.92 | pIC50 [1]: 4.68 | pIC50 [2]: 5.60

O=C1C(NCCCl)=C(Cl)C(=O)c2ncccc21
pIC50 (HL-60): 5.79 | pIC50 [1]: 4.43 | pIC50 [2]: 5.64

O=C1C(Cl)=C(NCCCl)C(=O)c2ncccc21
pIC50 (HL-60): 5.71 | pIC50 [1]: 4.51 | pIC50 [2]: 5.64

Cc1ccc2c(n1)C(=O)C(Cl)=C(NCCBr)C2=O
pIC50 (HL-60): 5.89 | pIC50 [1]: 4.47 | pIC50 [2]: 5.65

Cc1ccc2c(n1)C(=O)C(NCCBr)=C(Cl)C2=O
pIC50 (HL-60): 5.92 | pIC50 [1]: 4.14 | pIC50 [2]: 5.80

CNC1=C(SC)C(=O)c2cccnc2C1=O
pIC50 (HL-60): 5.10 | pIC50 [1]: < 3.70 | pIC50 [2]: 5.12

CNC1=C(Sc2ccccc2)C(=O)c2ncccc2C1=O
pIC50 (HL-60): 5.10 | pIC50 [1]: < 3.82 | pIC50 [2]: 4.91

CNC1=C(Sc2ccccc2)C(=O)c2cccnc2C1=O
pIC50 (HL-60): 5.23 | pIC50 [1]: 4.03 | pIC50 [2]: 5.16

CNC1=C([S+](C)[O-])C(=O)c2ncccc2C1=O (stereo not drawn)
pIC50 (HL-60): 4.92 | pIC50 [1]: < 3.70 | pIC50 [2]: 4.93

Cc1ccc2c(n1)C(=O)C(Cl)=C(Cl)C2=O
pIC50 (HL-60): 4.73 | pIC50 [1]: 5.47 | pIC50 [2]: 4.35

O=C1c2cccnc2C(=O)C2SCCNC12 (stereo not drawn)
pIC50 (HL-60): 5.37 | pIC50 [1]: < 3.70 | pIC50 [2]: 5.23

O=C1C2=C(NCCS2)C(=O)c2ncccc21
pIC50 (HL-60): 5.45 | pIC50 [1]: < 3.70 | pIC50 [2]: 5.22

C[S+]([O-])C1=C(N)C(=O)c2cccnc2C1=O (stereo not drawn)
pIC50 (HL-60): 5.89 | pIC50 [1]: < 3.70 | pIC50 [2]: 5.71

CNC1=C(Cl)C(=O)c2cccnc2C1=O
pIC50 (HL-60): 5.37 | pIC50 [1]: 4.39 | pIC50 [2]: 5.28

CSC1=C(N)C(=O)c2cccnc2C1=O
pIC50 (HL-60): 5.12 | pIC50 [1]: < 3.82 | pIC50 [2]: 5.08

CNC1=C(SC)C(=O)c2ncccc2C1=O
pIC50 (HL-60): 5.46 | pIC50 [1]: < 3.70 | pIC50 [2]: 4.71

CSC1=C(SC)C(=O)c2ncccc2C1=O
pIC50 (HL-60): 5.91 | pIC50 [1]: 6.96 | pIC50 [2]: 5.77

O=C1C(NCCBr)=C(Cl)C(=O)c2ncccc21
pIC50 (HL-60): 5.78 | pIC50 [1]: 4.70 | pIC50 [2]: 5.59

O=C1C(NC(c2ccccc2)c2ccccc2)=C(Cl)C(=O)c2ncccc21
pIC50 (HL-60): 5.61 | pIC50 [1]: 4.47 | pIC50 [2]: 5.59

CNC1=C(Cl)C(=O)c2ncccc2C1=O
pIC50 (HL-60): 5.61 | pIC50 [1]: 4.10 | pIC50 [2]: 5.45

CNC1=C([S+](C)[O-])C(=O)c2cccnc2C1=O (stereo not drawn)
pIC50 (HL-60): 4.48 | pIC50 [1]: < 3.70 | pIC50 [2]: 4.87

CS(=O)(=O)C1=C(N)C(=O)c2cccnc2C1=O
pIC50 (HL-60): 5.34 | pIC50 [1]: < 3.70 | pIC50 [2]: 4.71

Cc1ccc(S(=O)(=O)C2=C(Cl)C(=O)c3ncccc3C2=O)cc1
pIC50 (HL-60): 4.42 | pIC50 [1]: < 3.70 | pIC50 [2]: 4.45

O=C1C(Sc2ccccc2)=C(Sc2ccccc2)C(=O)c2ncccc21
pIC50 (HL-60): 5.43 | pIC50 [1]: 4.61 | pIC50 [2]: 5.11

Oc1c(Sc2ccccc2)c(Sc2ccccc2)c(O)c2ncccc12
pIC50 (HL-60): 5.16 | pIC50 [1]: 5.64 | pIC50 [2]: 5.00
